# From PubChem BioAssay
# This is a sample that favours compounds with a hit; in the whole collection about 0.98% have one here.
# Statin myotox sup: suppressors of statin myotoxicity in C2C12 myotubes, primary screen, cell-based, single point, plate reader. AID 602340, 2012. C2C12 myotubes + simvastatin, ATP luminescence, 48 h; scaled: DMSO 0, geranylgeraniol control 100. rescue of ATP level, % at 7.49 µM. hit rate 0.78% among 330,000;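 active means mean ATP rescue above about 67%, or every replicate alone reaching that limit, limit read from the data, passing the limit was not always enough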;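 further: myotubes were challenged with 10 µM simvastatin during compound exposure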
# PGC1a acetyl inh: inhibitors of PGC1a acetylation signal, primary screen, cell-based, U2OS, AlphaScreen, inhibitor mode. AlphaScreen anti-acetyl-lysine; with virally co-expressed GCN5 acetyltransferase. inhibition, % at 15.6 µM. hit rate 0.17% among 350,000. AID 651687, 2012;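 active means every replicate shows inhibition of at least 40%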;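 further: 0% = neutral control wells and 100% = positive control wells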
# Rtt109 Vps75: inhibitors of C. albicans Rtt109/Vps75 HAT, primary screen, biochemical, ThioGlo CoA-SH fluorescence, plate reader; hit rate 0.16% among 330,000; purified Rtt109/Vps75, 4 h; Histone acetyltransferase RTT109 (Candida albicans (strain SC5314 / ATCC MYA-2876)), …; inhibition, % at 34.9 µM;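 active means inhibition of at least 50% in every replicate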
# Target sequence (Q5AAJ8 whole entry, looked up): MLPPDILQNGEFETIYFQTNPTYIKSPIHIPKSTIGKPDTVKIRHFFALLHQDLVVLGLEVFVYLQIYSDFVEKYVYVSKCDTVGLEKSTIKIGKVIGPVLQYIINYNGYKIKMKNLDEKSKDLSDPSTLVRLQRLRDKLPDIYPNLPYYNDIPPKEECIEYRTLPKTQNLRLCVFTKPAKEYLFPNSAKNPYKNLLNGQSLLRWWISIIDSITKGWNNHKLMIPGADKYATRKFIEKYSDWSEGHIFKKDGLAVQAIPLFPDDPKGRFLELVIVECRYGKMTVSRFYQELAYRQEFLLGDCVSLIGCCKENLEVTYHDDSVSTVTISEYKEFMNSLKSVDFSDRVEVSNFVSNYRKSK
# S100A4 MyoIIA: inhibitors of S100A4-myosin IIA peptide binding, primary screen, biochemical, fluorescence polarization, TAMRA-MyoIIA peptide. Protein S100-A4 (Homo sapiens), P26447. inhibition, % at 10.7 µM. hit rate 0.14% among 360,000;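 active means mean inhibition of at least 70% across replicates, with every replicate also reaching that level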
# Target sequence (P26447 whole entry, looked up): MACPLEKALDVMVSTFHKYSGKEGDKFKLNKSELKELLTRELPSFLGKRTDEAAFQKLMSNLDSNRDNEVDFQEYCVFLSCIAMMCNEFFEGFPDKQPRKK
#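 Assay system: human S100A4 monomer with TAMRA-labelled myosin IIA peptide / Buffer or medium: Calcium-containing HEPES buffer, pH 7.2 / Reagent: TAMRA-labelled myosin IIA heavy-chain peptide probe, 5 nM / Compound: one dose per compound / Timing: polarization read 5 min after assay mix addition, stable 5–60 min / Benchmarks: neutral control DMSO, positive control TFP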
# ERAP1 HTS inh: human ERAP1 aminopeptidase inhibitors, primary screen, biochemical, single point, plate reader. recombinant ERAP1, Leu-AMC fluorescence, 60 min. inhibition, % at 10.7 µM. hit rate 0.15% among 340,000. AID 652197, 2013;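 active means mean replicate inhibition of at least 30%, or all replicates individually reaching that 30% level; inactive means mean below 30% and not every replicate reaching it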;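 further: 0% = neutral control wells and 100% = L-leucinethiol positive control wells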
# * marks the source's active call; other numbers are inactive results; i = inactive; . = no result given; ! = not active in a repeat.
SMILES,Statin myotox sup,PGC1a acetyl inh,Rtt109 Vps75,S100A4 MyoIIA,ERAP1 HTS inh
C[C@H](CO)N1C[C@H](C)[C@H](CN(C)Cc2ccc(Oc3ccccc3)cc2)Oc2ccc(NC(=O)c3ccncc3)cc2CC1=O,-48.3,-7.5,.,-18.0,-1.1
CCCNC(=O)C[C@H]1CC[C@H]2[C@@H](COC[C@H](O)CN2C(=O)c2cc(Cl)cc(Cl)c2)O1,-4.1,-6.0,.,-7.9,-2.5
C[C@H]1CN([C@@H](C)CO)C(=O)c2cc(C3=CCCC3)cnc2O[C@H]1CN(C)S(=O)(=O)c1cn(C)cn1,-0.1,12.7,.,-16.0,-0.4
CCOC(=O)C1=C(C)N=c2s/c(=C/c3ccc(OCC(=O)O)cc3)c(=O)n2C1c1cc(OC)c(OC)c(OC)c1 (stereo not drawn),-1.2,3.3,68.3*,5.2,11.5
CCOC(=O)C1CCN(S(=O)(=O)c2ccc3c(c2)CC(C)N3C(=O)C2CCC2)CC1 (stereo not drawn),6.4,-18.2,53.5*,-5.2,1.7
CCN1C(=O)/C(=C2/C=Cc3ccccc3N2C)OC1=S,117.9*,5.6,-9.2,.,.
Cc1ccc(SCCNC(=S)Nc2cc(C)cc(C)c2)cc1,117.2*,-7.3,-8.9,.,.
CCOC(=O)C[N+](C)(C)CCOC1CC2CCC1(C)C2(C)C (stereo not drawn),.,.,-0.4,.,.
C[C@@H]1CN([C@@H](C)CO)C(=O)c2cc(C3=CCCC3)cnc2O[C@H]1CN(C)S(C)(=O)=O,0.5,2.6,.,15.6,.
COc1ccc(C(=O)OCc2cc(C)ccc2C)cc1S(=O)(=O)N1CCCC1,2.5,-36.9,3.7,-2.9,-0.3
CCCN(C)C[C@@H]1OCCCC[C@@H](C)Oc2ccc(NC(=O)CCC(F)(F)F)cc2C(=O)N([C@@H](C)CO)C[C@@H]1C,-5.4,-13.3,.,-12.3,-1.0
O=C(Nc1ccc2nc(-c3cccnc3)[nH]c2c1)C1CCCCC1,-52.4,2.7,-27.6,.,.
Cc1ccc(CN(C(=O)c2ccco2)C(C(=O)NC2CCCC2)c2ccc(N3CCOCC3)cc2)cc1 (stereo not drawn),119.4*,-1.6,2.6,.,.
O=C(Cc1ccccc1)N1CC(=O)N2[C@H](CO)[C@H](c3ccc(C#CCc4ccccc4)cc3)[C@H]2C1,.,19.6,.,-1.7,-0.1
COc1ccc2c3c(n(C)c2c1)[C@H](CO)N(C(=O)Nc1ccccc1F)CC31CCN(C(=O)c2ccccc2)CC1,.,11.0,.,.,.
O=[N+]([O-])c1ccccc1NCCNc1ncc(C(F)(F)F)cc1Cl,.,-28.6,-17.0,.,.
COCC(=O)Nc1ccc2c(c1)C(=O)N(C)[C@H]1CC[C@@H](CC(=O)NCc3ccccc3)O[C@@H]1CO2,-8.7,-7.7,.,-7.5,1.7
COc1ccc(OCC(=O)NCCCn2ccnc2)cc1,11.0,2.0,1.3,-12.9,7.4
O=C(O)[C@@H]1[C@@H](CO)[C@@H]2Cn3c(ccc(/C=C/c4ccccc4)c3=O)[C@@H]2N1C(=O)C1CCCC1,.,20.4,.,109.6*,0.5
COc1ccc(NC(=O)Nc2ccc3c(c2)[C@@H]2C[C@H](CC(=O)NC4CCCCC4)O[C@H](CO)[C@@H]2O3)cc1,9.5,-3.8,.,-2.4,0.4
C[C@H]1CN([C@@H](C)CO)S(=O)(=O)c2ccc(C#CC3CC3)cc2O[C@H]1CN(C)C(=O)Nc1cc(F)ccc1F,90.4*,-10.0,.,.,.
CN(C)Cc1cn(CC[C@H]2CC[C@H](NC(=O)Cc3cccnc3)[C@H](CO)O2)nn1,6.0,12.2,.,93.8*,4.4
CC(C)CC#Cc1ccc([C@H]2[C@H]3CN(C(=O)Cc4cccnc4)CC(=O)N3[C@H]2CO)cc1,.,10.6,.,106.8*,1.4
Cc1noc(C)c1NC(=O)N(C)C[C@@H]1OCCCC[C@@H](C)Oc2ccc(NS(=O)(=O)c3ccc(F)cc3)cc2C(=O)N([C@@H](C)CO)C[C@H]1C,20.1,.,.,2.7,-3.3
CC1Cc2cc(S(=O)(=O)N3CCC(C(=O)N(C)Cc4ccco4)CC3)ccc2N1C(=O)C1CCC1 (stereo not drawn),8.4,-10.1,50.2*,2.4,1.2
SMILES,Statin myotox sup,PGC1a acetyl inh,Rtt109 Vps75,S100A4 MyoIIA,ERAP1 HTS inh
COc1ccc(S(=O)(=O)n2nc(OC(=O)C3CCCCC3)cc2N)cc1,105.8*,-7.7,-7.2,.,.
O=C1c2cccnc2C(=O)N1CO,-3.8,13.2,-1.3,.,.
O=C(COc1ccccc1)N1CCN(c2nnc(-c3ccccc3)c3ccccc23)CC1,79.2*,.,6.8,.,.
CCCNC(=O)N1CCC2(CC1)CN(S(C)(=O)=O)[C@H](CO)c1c2c2ccc(OC)cc2n1C,.,9.3,.,-6.8,-0.8
COC(=O)CCS(=O)(=O)c1nc(-c2ccccc2)cc(C(F)(F)F)n1,.,.,67.6*,.,.
C[C@H]1CN([C@@H](C)CO)C(=O)Cc2cc(NC(=O)Nc3ccccc3)ccc2O[C@@H]1CN(C)C(=O)Nc1cccc2ccccc12,0.8,-3.4,.,-2.2,-1.8
COc1ccc(CNC(=O)C(C)Sc2ccc(C)cc2)cc1 (stereo not drawn),.,0.3,23.2,0.7,11.8
CCOC(=O)C1CCN(C=Nc2cc(C)on2)CC1,147.2*,6.7,-5.3,.,.
CC1(C)C2CCC1(C)C(OCC[N+](C)(C)CC(=O)OC1CCCCC1)C2 (stereo not drawn),-111.0,-1.9,57.9*,-9.5,5.1
COc1cnc(N(C)C)nc1Sc1ccc(Cl)cc1,103.7*,-8.7,-4.0,.,.
CC(=O)c1cccc(NC(=O)Nc2cccnc2)c1,81.0*,50.3*,6.5,.,.
CN1C(=O)c2cc(NC(=O)c3ccc(F)c(F)c3)ccc2OC[C@H]2O[C@@H](CC(=O)N[C@@H]3CCN(Cc4ccccc4)C3)CC[C@@H]21,-2.6,.,.,-7.7,0.0
N#CC1CN(C(c2ccccc2)c2ccccc2)C1,106.9*,-10.0,.,-5.6,0.2
COc1ccccc1-c1cn(CC[C@@H]2CC[C@@H](NC(=O)C3CC3)[C@H](CO)O2)nn1,-5.2,1.8,.,-21.4,-0.8
CCN(CC)C(=S)SSC(=S)N(CC)CC,6.0,4.4,150.4*,-4.2,-0.7
COc1ccc(C(=O)Cn2c(N3CCCCC3)nc3c2c(=O)n(C)c(=O)n3C)cc1OC,.,13.3,-3.4,1.9,-4.2
C/C=C/c1ccc(C2[C@H]3CNC[C@@H]2N3S(=O)(=O)c2ccccc2C)cc1 (stereo partly drawn),.,5.2,.,100.7*!,-2.8
CNC(=O)/C(C#N)=C\c1ccc(CNS(=O)(=O)c2ccc(Cl)cc2)o1,.,-2.1,5.8,-1.7,32.9*
COc1ccccc1C(=O)CSc1nccn1C,-0.2,8.1,53.8*,-2.5,0.3
COc1ccc(C#Cc2cnc3c(c2)C(=O)N([C@@H](C)CO)C[C@@H](C)[C@H](CN(C)C(=O)Nc2cccc(OC)c2)O3)cc1,112.0*,-1.1,.,.,.
CC(=O)Nc1ccc(OCc2cccc([N+](=O)[O-])c2)cc1,.,.,58.0*,-3.0,2.8
Cc1ccc(C(=O)c2sc3c(c2N)c(=O)[nH]c(=O)n3CCc2ccccc2)cc1,.,.,-7.6,.,.
CCC1(CC)NC(=O)N(CC(=O)OCC(=O)NC(=O)c2ccc(Cl)cc2)C1=O,.,.,4.1,-0.6,4.5
C#CCN(C[C@@H]1[C@@H](OC(=O)NCc2ccccc2F)[C@@H](OC(=O)NCc2ccccc2F)Cn2c(=O)ccc(=O)n21)S(=O)(=O)c1ccc(C)cc1,3.3,60.4*,.,-6.1,.
